Data: ChEMBL document CHEMBL1275442, “Pharmacokinetics and tissue distribution of anidulafungin in rats” (Antimicrob Agents Chemother, 2008)

Legend:
Blood [1] = test: AUC (0 to 24 hrs) in F344 rat blood assessed as total compound-derived radioactivity per gram of tissue at 5 mg/kg, iv administered as single bolus dose […]; assay type: ADME, organism-based; design: time < 24 hr, dose 5 mg/kg, route intravenous; conditions: in vivo
In short: (§1)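 Same F344 study: single 5 mg/kg IV [¹⁴C]anidulafungin given over about 5 min. Total drug-derived radioactivity (parent plus metabolites) counted by liquid scintillation, in […]. Noncompartmental analysis of the composite mean profile.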

Plasma [2] = test: Half life in F344 rat plasma assessed as total compound-derived radioactivity at 5 mg/kg, iv administered as single bolus dose […]; assay type: ADME, organism-based; design: dose 5 mg/kg, route intravenous; conditions: in vivo
In short: (§2)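 Male F344 rats, 10 to 11 weeks old and 223.6 to 243.8 g, got one iv dose of [14C]anidulafungin at 5 mg/kg over about 5 min. Blood, CSF, kidney, liver, lung, quadriceps, spleen and skin were sampled predose and at 0.083 to 72 h, 3 rats per time. Total radioactivity (parent plus metabolites) was measured by liquid scintillation counting. Parameters were noncompartmental, from a composite mean profile.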

Liver [3] = test: AUC (0 to infinity) in F344 rat liver assessed as total compound-derived radioactivity per gram of tissue at 5 mg/kg, iv administered as single bolus dose […]; assay type: ADME, organism-based; design: time infinity, dose 5 mg/kg, route intravenous; conditions: in vivo; in short: as §1
Lung [4] = test: Half life in F344 rat lung assessed as total compound-derived radioactivity at 5 mg/kg, iv administered as single bolus dose […]; assay type: ADME, organism-based; design: dose 5 mg/kg, route intravenous; conditions: in vivo; in short: as §2
Liver [5] = test: Drug level in Long Evans rat liver assessed as high disposition of radioactivity per gram of tissue at 5 mg/kg, iv administered as single bolus dose measured 24 hrs postdose by autoradiography; assay type: ADME, organism-based; design: dose 5 mg/kg, route intravenous; conditions: in vivo
In short: (§3)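 Male pigmented Long Evans (HsdBlu:LE) rats, 7.5 weeks old, 202 to 217 g, single iv [¹⁴C]anidulafungin; one rat per sampling time. Euthanized by isoflurane and cardiac-puncture exsanguination. Sagittal whole-body sections quantified by phosphorimaging autoradiography, single samples corrected for section thickness across multiple sections per tissue. Concentrations (μg eq/g drug-derived radioactivity) interpolated from least-squares standard curves per scan.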

[6] = Tmax in F344 rat kidney at 5 mg/kg, iv administered as single bolus dose by HPLC method; assay type: ADME, organism-based; design: dose 5 mg/kg, route intravenous
In short: (§4)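 F344 males, 10 to 11 weeks old and 223.6 to 243.8 g, got a single 5 mg/kg iv dose of [14C]anidulafungin over about 5 min. Plasma and tissues were collected predose and at 0.083 to 72 h, n = 3 per time point. Parent drug was quantified by HPLC-UV, with LLOQ/ULOQ of 20/5,120 ng/ml in plasma and 220/56,320 ng/g in tissue. Noncompartmental parameters came from a composite mean concentration-time profile.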

Muscle tissue [7] = test: Drug level in Long Evans rat muscle assessed as radioactivity per gram of tissue at 5 mg/kg, iv administered as single bolus dose measured 72 hrs postdose by autoradiography; assay type: ADME, organism-based; design: dose 5 mg/kg, route intravenous; conditions: in vivo
In short: (§5)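 Male pigmented Long Evans (HsdBlu:LE) rats, 7.5 weeks old and 202 to 217 g, got a single iv dose of [14C]anidulafungin at 5 mg/kg. One rat per time point (0.5, 6, 12, 24, 72, 168 h) was euthanised by isoflurane and cardiac-puncture exsanguination. Sagittal whole-body sections were quantified by phosphorimaging. Samples were thickness-corrected, and concentrations (μg eq/g) were interpolated from least-squares standard curves.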

Liver [8] = test: Half life in F344 rat liver assessed as total compound-derived radioactivity at 5 mg/kg, iv administered as single bolus dose […]; assay type: ADME, organism-based; design: dose 5 mg/kg, route intravenous; conditions: in vivo; in short: as §2
Muscle tissue [9] = test: AUC (0 to 24 hrs) in F344 rat muscle at 5 mg/kg, iv administered as single bolus dose; assay type: ADME, organism-based; design: time < 24 hr, dose 5 mg/kg, route intravenous; conditions: in vivo
In short: (§6)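 Male F344 rats, 10–11 weeks, 223.6–243.8 g, given one IV dose of [¹⁴C]anidulafungin, 5 mg/kg, over about 5 min. Tissues and blood sampled at 0.083–72 h (n = 3 rats per time). Parent drug measured by HPLC; LLOQ/ULOQ were 20/5,120 ng/ml for plasma and 220/56,320 ng/g for tissue. Noncompartmental parameters taken from the composite mean profile.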

Liver [10] = test: Drug level in Long Evans rat liver assessed as low disposition of radioactivity per gram of tissue at 5 mg/kg, iv administered as single bolus dose measured 24 hrs postdose by autoradiography; assay type: ADME, organism-based; design: dose 5 mg/kg, route intravenous; conditions: in vivo; in short: as §3
Liver [11] = test: Drug level in Long Evans rat liver assessed as high disposition of radioactivity per gram of tissue at 5 mg/kg, iv administered as single bolus dose measured 72 hrs postdose by autoradiography; assay type: ADME, organism-based; design: dose 5 mg/kg, route intravenous; conditions: in vivo; in short: as §3
Zone of skin [12] = test: Drug level in Long Evans rat skin assessed as radioactivity per gram of tissue at 5 mg/kg, iv administered as single bolus dose measured 12 hrs postdose by autoradiography; assay type: ADME, organism-based; design: dose 5 mg/kg, route intravenous; conditions: in vivo; in short: as §5
Cerebrospinal fluid [13] = test: Half life in F344 rat cerebrospinal fluid assessed as total compound-derived radioactivity at 5 mg/kg, iv administered as single bolus dose […]; assay type: ADME, organism-based; design: dose 5 mg/kg, route intravenous; conditions: in vivo; in short: as §2
[14] = Drug level in Long Evans rat eye assessed as radioactivity per gram of tissue at 5 mg/kg, iv administered as single bolus dose measured 12 hrs postdose by autoradiography; assay type: ADME, organism-based; design: dose 5 mg/kg, route intravenous; conditions: in vivo; in short: as §3
[15] = Tmax in F344 rat muscle at 5 mg/kg, iv administered as single bolus dose by HPLC method; assay type: ADME, organism-based, Muscle tissue; design: dose 5 mg/kg, route intravenous; in short: as §4
[16] = Drug level in Long Evans rat eye assessed as radioactivity per gram of tissue at 5 mg/kg, iv administered as single bolus dose measured 0.5 hrs postdose by autoradiography; assay type: ADME, organism-based; design: dose 5 mg/kg, route intravenous; conditions: in vivo; in short: as §3
Liver [17] = test: Drug level in Long Evans rat liver assessed as low disposition of radioactivity per gram of tissue at 5 mg/kg, iv administered as single bolus dose measured 168 hrs postdose by autoradiography; assay type: ADME, organism-based; design: dose 5 mg/kg, route intravenous; conditions: in vivo; in short: as §3
Cerebrospinal fluid [18] = test: AUC (0 to 24 hrs) in F344 rat cerebrospinal fluid assessed as total compound-derived radioactivity per gram of tissue at 5 mg/kg, iv administered as single bolus dose […]; assay type: ADME, organism-based; design: time < 24 hr, dose 5 mg/kg, route intravenous; conditions: in vivo; in short: as §1
Spleen = test: Tmax in F344 rat spleen assessed as total compound-derived radioactivity at 5 mg/kg, iv administered as single bolus dose […]; assay type: ADME, organism-based; design: dose 5 mg/kg, route intravenous; conditions: in vivo; in short: as §2
Lung [19] = test: Drug level in Long Evans rat lung assessed as radioactivity per gram of tissue at 5 mg/kg, iv administered as single bolus dose measured 24 hrs postdose by autoradiography; assay type: ADME, organism-based; design: dose 5 mg/kg, route intravenous; conditions: in vivo; in short: as §3
Kidney = test: Drug level in Long Evans rat kidney assessed as low disposition of radioactivity per gram of tissue at 5 mg/kg, iv administered as single bolus dose measured 72 hrs postdose by autoradiography; assay type: ADME, organism-based; design: dose 5 mg/kg, route intravenous; conditions: in vivo; in short: as §3
Plasma [20] = test: Cmax in F344 rat plasma assessed as total compound-derived radioactivity per gram of tissue at 5 mg/kg, iv administered as single bolus dose after 5 mins by HPLC method; assay type: ADME, organism-based; design: dose 5 mg/kg, route intravenous; conditions: in vivo; in short: as §1
Muscle tissue [21] = test: Cmax in F344 rat muscle assessed as total compound-derived radioactivity per gram of tissue at 5 mg/kg, iv administered as single bolus dose […]; assay type: ADME, organism-based; design: dose 5 mg/kg, route intravenous; conditions: in vivo; in short: as §1
Blood [22] = test: Half life in F344 rat blood assessed as total compound-derived radioactivity at 5 mg/kg, iv administered as single bolus dose […]; assay type: ADME, organism-based; design: dose 5 mg/kg, route intravenous; conditions: in vivo; in short: as §2
Zone of skin [23] = test: Half life in F344 rat skin assessed as total compound-derived radioactivity at 5 mg/kg, iv administered as single bolus dose […]; assay type: ADME, organism-based; design: dose 5 mg/kg, route intravenous; conditions: in vivo; in short: as §2
Muscle tissue [24] = test: Drug level in Long Evans rat muscle assessed as radioactivity per gram of tissue at 5 mg/kg, iv administered as single bolus dose measured 6 hrs postdose by autoradiography; assay type: ADME, organism-based; design: dose 5 mg/kg, route intravenous; conditions: in vivo; in short: as §5
Liver [25] = test: AUC (0 to 24 hrs) in F344 rat liver at 5 mg/kg, iv administered as single bolus dose; assay type: ADME, organism-based; design: time < 24 hr, dose 5 mg/kg, route intravenous; conditions: in vivo; in short: as §6

SMILES: CCCCCOc1ccc(-c2ccc(-c3ccc([14C](=O)N[C@H]4C[C@@H](O)[C@@H](O)NC(=O)[C@@H]5[C@@H](O)[C@@H](C)CN5C(=O)[C@H]([C@@H](C)O)NC(=O)[C@H]([C@H](O)[C@@H](O)c5ccc(O)cc5)NC(=O)[C@@H]5C[C@@H](O)CN5C(=O)[C@H]([C@@H](C)O)NC4=O)cc3)cc2)cc1 [14C-ANIDULAFUNGIN]
- AUC (Blood [1]): 203.14 ugequiv.hr/g
- t1/2 (Plasma [2]): 37.4 h
- AUC (Liver [3]): 2656.38 ugequiv.hr/g
- t1/2 (Lung [4]): 42.2 h
- Drug uptake (Liver [5]): 29.63 ugequiv
- Tmax [6]: 0.5 h
- Drug uptake (Muscle tissue [7]): 0.43 ugequiv
- t1/2 (Liver [8]): 69.2 h
- AUC (Muscle tissue [9]): 54.33 µg·h/g
- Drug uptake (Liver [10]): 14.7 ugequiv
- Drug uptake (Liver [11]): 16.9 ugequiv
- Drug uptake (Zone of skin [12]): 5.34 ugequiv
- t1/2 (Cerebrospinal fluid [13]): 53.8 h
- Drug uptake [14]: 1.36 ugequiv
- Tmax [15]: 0.5 h
- Drug uptake [16]: 1.17 ugequiv
- Drug uptake (Liver [17]): 1.83 ugequiv
- AUC (Cerebrospinal fluid [18]): 0.61 ugequiv.hr/g
- Tmax (Spleen): 0.5 h
- Drug uptake (Lung [19]): 8.05 ugequiv
- Drug uptake (Kidney): 1.97 ugequiv
- Cmax (Plasma [20]): 7.57 ugequiv/g
- Cmax (Muscle tissue [21]): 4.16 ugequiv/g
- t1/2 (Blood [22]): 28.5 h
- t1/2 (Zone of skin [23]): 56.6 h
- Drug uptake (Muscle tissue [24]): 2.53 ugequiv
- AUC (Liver [25]): 586.44 µg·h/g
